Experiments:
Type in all cases: toxicity, cell-based
Fibroblast = experiment: Multiplex assay against human fibroblast
In short: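 Hoechst33342, BioTracker Green Microtubule Cytoskeleton Dye, MitoTracker Red and Annexin V Alexa Fluor 680 were added to live cells at seeding, and imaging on a CQ1 microscope at 37°C and 5% CO2 followed compound addition. Gating by CellPathfinder machine learning separated cells into Hoechst high-intensity objects or normal cells, then normal cells into healthy, pyknosed or fragmented nuclei, then pyknosed cells into mitotic or apoptotic. Per cents of healthy-nucleus cells are reported for the tubulin, mitochondrial-mass and membrane-permeability phenotypes.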

HEK-293T = experiment: Incucyte cell viability with HEK293T; settings: human, 10 µM, compound concentration 10 uM; also: filed as whole numbers so only -1 and 0 and 1 occur
U2OS = experiment: Incucyte cell viability with U2OS; settings: human, 10 µM, compound concentration 10 uM; also: filed as whole numbers so only -1 and 0 and 1 occur
[1] = 12 h, 1 µM, compound concentration 1 uM, replicate 1
[2] = 12 h, 1 µM, compound concentration 1 uM, replicate 2
[3] = 12 h, 10 µM, compound concentration 10 uM, replicate 1
[4] = 12 h, 10 µM, compound concentration 10 uM, replicate 2
[5] = 24 h, 1 µM, compound concentration 1 uM, replicate 1
[6] = 24 h, 1 µM, compound concentration 1 uM, replicate 2
[7] = 24 h, 10 µM, compound concentration 10 uM, replicate 1
[8] = 24 h, 10 µM, compound concentration 10 uM, replicate 2
[9] = 48 h, 1 µM, compound concentration 1 uM, replicate 1
[10] = 48 h, 1 µM, compound concentration 1 uM, replicate 2
[11] = 48 h, 10 µM, compound concentration 10 uM, replicate 1
[12] = 48 h, 10 µM, compound concentration 10 uM, replicate 2
[13] = 18 h, replicate number 1, timepoint 18 hours
[14] = 24 h, replicate number 1, timepoint 24 hours

N#CCNC(=O)c1ccc(-c2ccnc(Nc3ccc(N4CCOCC4)cc3)n2)cc1 [MOMELOTINIB]
Population Apoptotic (%) (Fibroblast; [1]): 64%
Population Fragmented Nuclei (%) (Fibroblast; [1]): 26%
Population Healthy Nuclei (%) (Fibroblast; [1]): 40%
Population Hoechst High Intensity Objects (%) (Fibroblast; [1]): 11%
Population Membrane Permeable-Phenotype (%) (Fibroblast; [1]): 30%
Population Mitochondria Different-Phenotype (%) (Fibroblast; [1]): 4%
Population Mitotic Cells (%) (Fibroblast; [1]): 35%
Population Normal (%) (Fibroblast; [1]): 88%
Population Pyknosed Nuclei (%) (Fibroblast; [1]): 33%
Population Tubulin-Different-Phenotype (%) (Fibroblast; [1]): 21%
Total Cell Count (Fibroblast; [1]): 117
Population Apoptotic (%) (Fibroblast; [2]): 60%
Population Fragmented Nuclei (%) (Fibroblast; [2]): 1%
Population Healthy Nuclei (%) (Fibroblast; [2]): 88%
Population Hoechst High Intensity Objects (%) (Fibroblast; [2]): 8%
Population Membrane Permeable-Phenotype (%) (Fibroblast; [2]): 2%
Population Mitochondria Different-Phenotype (%) (Fibroblast; [2]): 13%
Population Mitotic Cells (%) (Fibroblast; [2]): 40%
Population Normal (%) (Fibroblast; [2]): 91%
Population Pyknosed Nuclei (%) (Fibroblast; [2]): 9%
Population Tubulin-Different-Phenotype (%) (Fibroblast; [2]): 11%
Total Cell Count (Fibroblast; [2]): 3119
Population Apoptotic (%) (Fibroblast; [3]): 63%
Population Fragmented Nuclei (%) (Fibroblast; [3]): 40%
Population Healthy Nuclei (%) (Fibroblast; [3]): 28%
Population Hoechst High Intensity Objects (%) (Fibroblast; [3]): 13%
Population Membrane Permeable-Phenotype (%) (Fibroblast; [3]): 16%
Population Mitochondria Different-Phenotype (%) (Fibroblast; [3]): 10%
Population Mitotic Cells (%) (Fibroblast; [3]): 36%
Population Normal (%) (Fibroblast; [3]): 86%
Population Pyknosed Nuclei (%) (Fibroblast; [3]): 31%
Population Tubulin-Different-Phenotype (%) (Fibroblast; [3]): 45%
Total Cell Count (Fibroblast; [3]): 153
Population Apoptotic (%) (Fibroblast; [4]): 13%
Population Fragmented Nuclei (%) (Fibroblast; [4]): 27%
Population Healthy Nuclei (%) (Fibroblast; [4]): 47%
Population Hoechst High Intensity Objects (%) (Fibroblast; [4]): 10%
Population Membrane Permeable-Phenotype (%) (Fibroblast; [4]): 0%
Population Mitochondria Different-Phenotype (%) (Fibroblast; [4]): 6%
Population Mitotic Cells (%) (Fibroblast; [4]): 86%
Population Normal (%) (Fibroblast; [4]): 89%
Population Pyknosed Nuclei (%) (Fibroblast; [4]): 24%
Population Tubulin-Different-Phenotype (%) (Fibroblast; [4]): 6%
Total Cell Count (Fibroblast; [4]): 56
Population Apoptotic (%) (Fibroblast; [5]): 56%
Population Fragmented Nuclei (%) (Fibroblast; [5]): 26%
Population Healthy Nuclei (%) (Fibroblast; [5]): 52%
Population Hoechst High Intensity Objects (%) (Fibroblast; [5]): 11%
Population Membrane Permeable-Phenotype (%) (Fibroblast; [5]): 27%
Population Mitochondria Different-Phenotype (%) (Fibroblast; [5]): 0%
Population Mitotic Cells (%) (Fibroblast; [5]): 43%
Population Normal (%) (Fibroblast; [5]): 88%
Population Pyknosed Nuclei (%) (Fibroblast; [5]): 20%
Population Tubulin-Different-Phenotype (%) (Fibroblast; [5]): 18%
Total Cell Count (Fibroblast; [5]): 127
Population Apoptotic (%) (Fibroblast; [6]): 66%
Population Fragmented Nuclei (%) (Fibroblast; [6]): 7%
Population Healthy Nuclei (%) (Fibroblast; [6]): 86%
Population Hoechst High Intensity Objects (%) (Fibroblast; [6]): 10%
Population Membrane Permeable-Phenotype (%) (Fibroblast; [6]): 6%
Population Mitochondria Different-Phenotype (%) (Fibroblast; [6]): 15%
Population Mitotic Cells (%) (Fibroblast; [6]): 33%
Population Normal (%) (Fibroblast; [6]): 89%
Population Pyknosed Nuclei (%) (Fibroblast; [6]): 5%
Population Tubulin-Different-Phenotype (%) (Fibroblast; [6]): 8%
Total Cell Count (Fibroblast; [6]): 3108
Population Apoptotic (%) (Fibroblast; [7]): 48%
Population Fragmented Nuclei (%) (Fibroblast; [7]): 39%
Population Healthy Nuclei (%) (Fibroblast; [7]): 37%
Population Hoechst High Intensity Objects (%) (Fibroblast; [7]): 14%
Population Membrane Permeable-Phenotype (%) (Fibroblast; [7]): 29%
Population Mitochondria Different-Phenotype (%) (Fibroblast; [7]): 12%
Population Mitotic Cells (%) (Fibroblast; [7]): 51%
Population Normal (%) (Fibroblast; [7]): 85%
Population Pyknosed Nuclei (%) (Fibroblast; [7]): 23%
Population Tubulin-Different-Phenotype (%) (Fibroblast; [7]): 46%
Total Cell Count (Fibroblast; [7]): 147
Population Apoptotic (%) (Fibroblast; [8]): 45%
Population Fragmented Nuclei (%) (Fibroblast; [8]): 31%
Population Healthy Nuclei (%) (Fibroblast; [8]): 52%
Population Hoechst High Intensity Objects (%) (Fibroblast; [8]): 5%
Population Membrane Permeable-Phenotype (%) (Fibroblast; [8]): 28%
Population Mitochondria Different-Phenotype (%) (Fibroblast; [8]): 34%
Population Mitotic Cells (%) (Fibroblast; [8]): 54%
Population Normal (%) (Fibroblast; [8]): 94%
Population Pyknosed Nuclei (%) (Fibroblast; [8]): 16%
Population Tubulin-Different-Phenotype (%) (Fibroblast; [8]): 14%
Total Cell Count (Fibroblast; [8]): 59
Population Apoptotic (%) (Fibroblast; [9]): 44%
Population Fragmented Nuclei (%) (Fibroblast; [9]): 34%
Population Healthy Nuclei (%) (Fibroblast; [9]): 57%
Population Hoechst High Intensity Objects (%) (Fibroblast; [9]): 16%
Population Membrane Permeable-Phenotype (%) (Fibroblast; [9]): 16%
Population Mitochondria Different-Phenotype (%) (Fibroblast; [9]): 1%
Population Mitotic Cells (%) (Fibroblast; [9]): 55%
Population Normal (%) (Fibroblast; [9]): 83%
Population Pyknosed Nuclei (%) (Fibroblast; [9]): 8%
Population Tubulin-Different-Phenotype (%) (Fibroblast; [9]): 17%
Total Cell Count (Fibroblast; [9]): 129
Population Apoptotic (%) (Fibroblast; [10]): 80%
Population Fragmented Nuclei (%) (Fibroblast; [10]): 33%
Population Healthy Nuclei (%) (Fibroblast; [10]): 61%
Population Hoechst High Intensity Objects (%) (Fibroblast; [10]): 15%
Population Membrane Permeable-Phenotype (%) (Fibroblast; [10]): 4%
Population Mitotic Cells (%) (Fibroblast; [10]): 20%
Population Normal (%) (Fibroblast; [10]): 84%
Population Pyknosed Nuclei (%) (Fibroblast; [10]): 5%
Population Tubulin-Different-Phenotype (%) (Fibroblast; [10]): 21%
Total Cell Count (Fibroblast; [10]): 117
Population Apoptotic (%) (Fibroblast; [11]): 60%
Population Fragmented Nuclei (%) (Fibroblast; [11]): 47%
Population Healthy Nuclei (%) (Fibroblast; [11]): 40%
Population Hoechst High Intensity Objects (%) (Fibroblast; [11]): 14%
Population Membrane Permeable-Phenotype (%) (Fibroblast; [11]): 25%
Population Mitochondria Different-Phenotype (%) (Fibroblast; [11]): 9%
Population Mitotic Cells (%) (Fibroblast; [11]): 40%
Population Normal (%) (Fibroblast; [11]): 85%
Population Pyknosed Nuclei (%) (Fibroblast; [11]): 11%
Population Tubulin-Different-Phenotype (%) (Fibroblast; [11]): 37%
Total Cell Count (Fibroblast; [11]): 155
Population Apoptotic (%) (Fibroblast; [12]): 50%
Population Fragmented Nuclei (%) (Fibroblast; [12]): 52%
Population Hoechst High Intensity Objects (%) (Fibroblast; [12]): 8%
Population Membrane Permeable-Phenotype (%) (Fibroblast; [12]): 11%
Population Mitochondria Different-Phenotype (%) (Fibroblast; [12]): 1%
Population Mitotic Cells (%) (Fibroblast; [12]): 50%
Population Normal (%) (Fibroblast; [12]): 91%
Population Pyknosed Nuclei (%) (Fibroblast; [12]): 6%
Population Tubulin-Different-Phenotype (%) (Fibroblast; [12]): 58%
Total Cell Count (Fibroblast; [12]): 162
Growth Rate (HEK-293T; 0 h, replicate number 1, timepoint 0 hours): 0
Growth Rate (HEK-293T; [13]): 0
Growth Rate (HEK-293T; 18 h, replicate number 2, timepoint 18 hours): 1
Growth Rate (HEK-293T; [14]): 0
Growth Rate (U2OS; 0 h, replicate number 2, timepoint 0 hours): 1
Growth Rate (U2OS; 12 h, replicate number 1, timepoint 12 hours): 1
Growth Rate (U2OS; [13]): 0
Growth Rate (U2OS; [14]): 0
